Columns and labels:
Neutrophil [1] = experiment: Cytotoxicity against LPS-stimulated human neutrophils assessed as reduction in cell viability up to 50 uM incubated for 1 hr followed by LPS stimulation by propidium iodide staining based method
Summary of the method: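 Viability measured by propidium iodide staining in neutrophils (1 × 10^6/mL) cultured in RPMI 1640. Compounds at final 10, 20, 50 μM were added 1 h before LPS (100 ng/mL). Read-out by cytometry, with 0.1% Triton X-100 as positive control.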

Neutrophil [2] = experiment: Antiinflammatory activity against f-MLP-stimulated human neutrophils assessed as reduction in ROS production incubated for 40 mins measured at intervals of 2 mins by luminol-dependent chemiluminescence assay; format: functional, cell-based
Summary of the method: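 Freshly isolated human neutrophils suspended in HBSS at 2.0 × 10^5/mL and incubated with compounds at final 5, 10, 20 μM, diluted from DMSO stocks. ROS release triggered by f-MLP and read by luminol-dependent chemiluminescence. Quercetin served as positive control. Data as mean ± SEM, ANOVA with Tukey post hoc test.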

Neutrophil [3] = experiment: Antiinflammatory activity against LPS-stimulated human neutrophils assessed as reduction in IL-8 production incubated for 1 hr followed by LPS stimulation measured after 18 to 24 hrs by ELISA; format: functional, cell-based
Summary of the method: (§1)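 Human neutrophils isolated from buffy coat, 1.0 × 10^6/mL in RPMI 1640 with 10% FBS, 10 mM HEPES, 2 mM L-glutamine. Compounds added from 10 mM DMSO stocks at final 10, 20, 50 μM, 1 h before LPS (100 ng/mL). Culture at 37 °C, 5% CO2. Supernatants taken after 18 h by centrifugation and cytokine measured by ELISA. Quercetin positive control; mean ± SEM, ANOVA with Tukey.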

Neutrophil [4] = experiment: Antiinflammatory activity against LPS-stimulated human neutrophils assessed as reduction in TNFalpha production incubated for 1 hr followed by LPS stimulation measured after 18 to 24 hrs by ELISA; format: functional, cell-based; summary of the method: as §1

| SMILES | IC50 (Neutrophil [2]) | IC50 (Neutrophil [3]) | IC50 (Neutrophil [4]) | Activity (Neutrophil [1]) |
| --- | --- | --- | --- | --- |
| COc1c(O)cc2oc(-c3ccc(O)c(O)c3)c(O[C@@H]3O[C@H](CO[C@@H]4O[C@H](CO)[C@@H](O)[C@H](O)[C@H]4O)[C@H](O)[C@H](O)[C@H]3O)c(=O)c2c1O | 5.7 µM | 28.9 µM | 9.3 µM | Non-Toxic |
| COc1c(O)cc2oc(-c3ccc(O)c(O)c3)c(O[C@@H]3O[C@H](CO)[C@H](O)[C@H](O)[C@H]3O[C@@H]3OC[C@](O)(CO)[C@H]3O)c(=O)c2c1O | 7.1 µM | 7.2 µM | 12.8 µM | Non-Toxic |
| COc1c(O)cc2oc(-c3ccc(O)c(O)c3)c(O[C@@H]3O[C@H](CO)[C@H](O)[C@H](O)[C@H]3O)c(=O)c2c1O | 3.4 µM | 8 µM | 7.7 µM | – |
| O=c1c(O)c(-c2ccc(O)c(O)c2)oc2cc(O)cc(O)c12 [QUERCETIN] | 4.4 µM | 33 µM | 20.4 µM | – |
| COc1c(O)cc2oc(-c3ccc(O)cc3)c(O[C@@H]3O[C@H](CO)[C@H](O)[C@H](O)[C@H]3O)c(=O)c2c1O | 15.4 µM | 18.1 µM | 11.7 µM | – |
| COc1c(O)cc2oc(-c3ccc(O)c(O)c3)c(O[C@@H]3O[C@H](CO[C@@H]4OC[C@H](O)[C@H](O)[C@H]4O)[C@H](O)[C@H](O)[C@H]3O)c(=O)c2c1O | 5.7 µM | 25.5 µM | – | Non-Toxic |
| COc1cc(-c2oc3cc(O)c(OC)c(O)c3c(=O)c2O[C@@H]2O[C@H](CO)[C@H](O)[C@H](O)[C@H]2O)ccc1O | 38.5 µM | 51.9 µM | 16.3 µM | Non-Toxic |
| COc1c(O)cc2oc(-c3ccc(O)c(O)c3)c(O[C@@H]3O[C@H](CO)[C@H](O)[C@H](O)[C@H]3O[C@@H]3OC[C@](O)(CO[C@@H]4OC[C@H](O)[C@H](O)[C@H]4O)[C@H]3O)c(=O)c2c1O | 5.4 µM | 24.5 µM | 9.7 µM | Non-Toxic |

Second part, led by results:

| IC50 (Neutrophil [2]) | IC50 (Neutrophil [3]) | IC50 (Neutrophil [4]) | SMILES | Activity (Neutrophil [1]) |
| --- | --- | --- | --- | --- |
| 31.5 µM | 25.7 µM | 16.3 µM | COc1cc(-c2oc3cc(O[C@@H]4O[C@H](CO)[C@@H](O)[C@H](O)[C@H]4O)c(OC)c(O)c3c(=O)c2O[C@@H]2O[C@H](CO)[C@H](O)[C@H](O)[C@H]2O)ccc1O | Non-Toxic |
| 26.9 µM | 66 µM | – | COc1c(O[C@@H]2O[C@H](CO)[C@@H](O)[C@H](O)[C@H]2O)cc2oc(-c3ccc(O)c(O)c3)c(O[C@@H]3O[C@H](CO)[C@H](O)[C@H](O)[C@H]3O)c(=O)c2c1O | Non-Toxic |
| 6 µM | – | 20.7 µM | COc1cc(/C=C/C(=O)OC[C@H]2O[C@@H](Oc3cc4oc(-c5ccc(O)c(OC)c5)c(O[C@@H]5O[C@H](CO)[C@H](O)[C@H](O)[C@H]5O)c(=O)c4c(O)c3OC)[C@H](O)[C@@H](O)[C@@H]2O)ccc1O | Non-Toxic |
| 36.6 µM | 46.7 µM | 23.2 µM | COc1cc(/C=C/C(=O)OC[C@H]2O[C@@H](Oc3cc4oc(-c5ccc(O)c(O)c5)c(O[C@@H]5O[C@H](CO)[C@H](O)[C@H](O)[C@H]5O)c(=O)c4c(O)c3OC)[C@H](O)[C@@H](O)[C@@H]2O)ccc1O | Non-Toxic |
